Laboratory results published in ChEMBL document CHEMBL5230083, “Novel 2, 5-diketopiperazine derivatives as potent selective histone deacetylase 6 inhibitors: Rational design, synthesis and antiproliferative activity” (Eur J Med Chem, 2020).
Where a name gives a salt, the structure may show the parent alone. Active and inactive are the calls of the source. The rule behind the calls is not given here. Square brackets hold non-standard residues; d marks the D form. Peptide text beside a SMILES is read from it. * marks the point of attachment. Asu = N[C@@H](CCCCCC(=O)O)C(=O)O; X1 = CC(=O)[C@H](Cc1cnc[nH]1)N*; NHOH = ON*

Tests used:
Histone deacetylase 8 = target: T1, Histone deacetylase 8 (Homo sapiens, UniProt Q9BY41); test: (§1) Inhibition of HDAC8 (unknown origin) using Fluor de lys as substrate by fluorescence based analysis
T1 sequence (Q9BY41 whole entry): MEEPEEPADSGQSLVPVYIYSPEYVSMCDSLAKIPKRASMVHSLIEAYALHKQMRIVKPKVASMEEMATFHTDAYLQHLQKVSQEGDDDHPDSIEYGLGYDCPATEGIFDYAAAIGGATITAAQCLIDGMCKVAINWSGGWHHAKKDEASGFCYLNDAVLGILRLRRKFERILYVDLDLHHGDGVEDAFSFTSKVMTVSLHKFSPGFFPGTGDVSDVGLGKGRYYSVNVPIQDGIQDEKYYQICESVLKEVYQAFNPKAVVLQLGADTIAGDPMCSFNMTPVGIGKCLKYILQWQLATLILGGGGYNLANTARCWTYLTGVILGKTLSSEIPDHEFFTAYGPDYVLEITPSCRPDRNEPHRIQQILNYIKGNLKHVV

Histone deacetylase 1 = Histone deacetylase 1 (Homo sapiens, UniProt Q13547); test: Inhibition of HDAC1 (unknown origin) using Fluor de lys as substrate by fluorescence based analysis
Chain of Histone deacetylase 1 (Q13547 whole entry): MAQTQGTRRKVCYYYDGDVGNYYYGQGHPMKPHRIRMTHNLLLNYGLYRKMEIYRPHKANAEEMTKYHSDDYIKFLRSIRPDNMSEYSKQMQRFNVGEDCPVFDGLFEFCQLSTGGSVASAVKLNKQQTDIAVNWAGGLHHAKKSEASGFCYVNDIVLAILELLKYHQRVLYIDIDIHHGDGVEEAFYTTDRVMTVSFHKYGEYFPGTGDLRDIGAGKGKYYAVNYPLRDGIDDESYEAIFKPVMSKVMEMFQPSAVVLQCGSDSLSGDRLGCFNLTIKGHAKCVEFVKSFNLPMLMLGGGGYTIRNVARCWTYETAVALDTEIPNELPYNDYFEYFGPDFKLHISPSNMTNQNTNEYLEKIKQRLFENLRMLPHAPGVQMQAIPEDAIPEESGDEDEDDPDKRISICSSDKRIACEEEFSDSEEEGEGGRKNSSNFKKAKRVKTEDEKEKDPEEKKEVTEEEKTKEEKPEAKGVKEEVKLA

[1] = target: T2, Protein deacetylase HDAC6 (Homo sapiens, UniProt Q9UBN7); test: Inhibition of HDAC6 (unknown origin) using Fluor de lys as substrate by fluorescence based analysis
T2 sequence (Q9UBN7 whole entry): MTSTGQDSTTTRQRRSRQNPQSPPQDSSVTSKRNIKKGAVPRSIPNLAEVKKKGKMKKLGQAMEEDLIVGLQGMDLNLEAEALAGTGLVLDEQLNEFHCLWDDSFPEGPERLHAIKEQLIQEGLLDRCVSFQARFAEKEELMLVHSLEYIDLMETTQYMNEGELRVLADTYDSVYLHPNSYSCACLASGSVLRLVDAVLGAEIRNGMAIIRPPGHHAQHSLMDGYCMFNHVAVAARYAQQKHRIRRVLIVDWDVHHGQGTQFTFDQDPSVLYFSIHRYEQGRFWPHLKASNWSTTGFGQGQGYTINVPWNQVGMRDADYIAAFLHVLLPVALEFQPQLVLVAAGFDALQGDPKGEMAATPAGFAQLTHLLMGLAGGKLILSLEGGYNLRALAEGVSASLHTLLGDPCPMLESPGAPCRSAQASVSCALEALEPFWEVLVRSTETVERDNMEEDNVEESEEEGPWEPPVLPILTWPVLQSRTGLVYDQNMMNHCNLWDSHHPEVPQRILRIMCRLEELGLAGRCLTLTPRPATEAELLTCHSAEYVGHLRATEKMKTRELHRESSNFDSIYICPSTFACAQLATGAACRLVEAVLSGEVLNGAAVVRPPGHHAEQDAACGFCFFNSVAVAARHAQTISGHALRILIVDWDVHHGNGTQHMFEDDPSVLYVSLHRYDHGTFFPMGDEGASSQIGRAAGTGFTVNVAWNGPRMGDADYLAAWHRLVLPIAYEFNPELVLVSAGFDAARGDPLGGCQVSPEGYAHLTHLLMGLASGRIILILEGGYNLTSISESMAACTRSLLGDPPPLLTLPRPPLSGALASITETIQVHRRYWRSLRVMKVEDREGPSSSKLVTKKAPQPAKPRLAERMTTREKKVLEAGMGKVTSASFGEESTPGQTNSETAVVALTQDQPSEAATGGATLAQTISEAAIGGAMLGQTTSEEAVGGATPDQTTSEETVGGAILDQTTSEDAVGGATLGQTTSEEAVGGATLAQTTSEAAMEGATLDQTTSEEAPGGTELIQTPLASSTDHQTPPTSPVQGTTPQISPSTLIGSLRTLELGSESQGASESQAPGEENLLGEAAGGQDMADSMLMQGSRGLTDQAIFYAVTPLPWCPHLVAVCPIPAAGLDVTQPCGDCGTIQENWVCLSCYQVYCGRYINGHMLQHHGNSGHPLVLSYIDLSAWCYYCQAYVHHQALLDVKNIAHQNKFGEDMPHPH

Homo sapiens [2] = species on record: Homo sapiens; test: Selectivity index, ratio of IC50 for inhibition of HDAC1 (unknown origin) to IC50 for inhibition of HDAC6 (unknown origin)
How it was run: (§2)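 Ratio of IC50 values, each from a Fluor de Lys fluorogenic HDAC assay run in duplicate.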

Homo sapiens [3] = species on record: Homo sapiens; test: Selectivity index, ratio of IC50 for inhibition of HDAC8 (unknown origin) to IC50 for inhibition of HDAC6 (unknown origin); how it was run: as §2
[4] = Cytotoxicity against human HS5 cells assessed as inhibition of cell growth incubated for 72 hrs by alamar blue assay; assay type: toxicity, cell-based
How it was run: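 Cells were grown in IMDM with 20% FBS and penicillin/streptomycin at 37 °C in 5% CO2. Drug-treated cells were incubated 72 h. Alamar blue (1 mM solution) was then added for 5–6 h, and fluorescence read at 530/590 nm.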

U-266 = test: cells; assay type: functional, cell-based; conditions: Homo sapiens, U-266, 72 h
[5] = Microsomal stability in human liver microsomes assessed as half life at 0.5 uM prewarmed for 5 mins followed by NADPH addition and measured for 90 mins by LC-MS/MS analysis; assay type: ADME, Microsome; conditions: time 95 min
How it was run: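 Incubation held 0.8 mg/mL human liver microsomes, MgCl2, potassium phosphate buffer pH 7.4 and 0.5 μM compound. After 5 min prewarming at 37 °C, NADPH started the reaction.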

RPMI-8226 = test: cells; assay type: functional, cell-based; conditions: Homo sapiens, RPMI-8226, 72 h
[6] = target: Histone deacetylase 8 (Homo sapiens) (UniProt Q9BY41); test: as §1
[7] = Inhibition of full length HDAC1/MTA1 (162 to 354 residues) (unknown origin) transfected in HEK293F cells using BOC-Lys-AMC as substrate incubated for 30 mins by fluorescence based analysis; set-up: species or system Homo sapiens
A549 [8] = test: Antiproliferative activity against human A549 cells assessed as inhibition of cell growth incubated for 72 hrs by alamar blue assay; assay type: functional, cell-based; conditions: A549, 72 h
How it was run: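 Cells grown in IMDM with 20% FBS and penicillin/streptomycin at 37 °C, 5% CO2. Compound added to plated cells for 72 h. Alamar blue (1 mM solution) then added for 5–6 h, and fluorescence read at 530/590 nm. IC50 derived for single-agent treatment.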

A549 [9] = test: Antiproliferative activity against human A549 cells assessed as inhibition of cell growth incubated for 72 hrs in presence of (R)-4-((3,4-dibenzyl-2,5-dioxopiperazin-1-yl)methyl)-N-hydroxybenzamide by alamar blue assay; assay type: functional, cell-based; conditions: A549, 72 h
How it was run: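 Alamar blue assay in IMDM/20% FBS at 37 °C, 5% CO2. Cells were exposed to the two agents together for 72 h, with 5–6 h Alamar blue and fluorescence at 530/590 nm. IC50 in combination was determined. CI50 = IC50Ac/IC50As + IC50Bc/IC50Bs, comparing combination with single-agent IC50s.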

IC50 (Histone deacetylase 8) [nM]	IC50 (Histone deacetylase 1) [nM]	IC50 [1] [nM]	Ratio IC50 (Homo sapiens [2])	Ratio IC50 (Homo sapiens [3])	IC50 (U-266) [nM]	IC50 (RPMI-8226) [nM]	SMILES	also measured
130	9200	11.7	786	11	–	–	O=C(NO)c1ccc(CN2CC(=O)N(Cc3ccc(Cl)cc3)[C@H](Cc3ccccc3)C2=O)cc1	–
112	6390	6.64	–	–	–	–	O=C1CN(Cc2ccc(C(=O)NO)cc2)C(=O)[C@H](Cc2c[nH]c3ccccc23)N1	–
171	8100	13.7	591	12	–	–	COc1cccc(CN2C(=O)CN(Cc3ccc(C(=O)NO)cc3)C(=O)[C@H]2Cc2ccccc2)c1	–
–	–	16.7	–	–	–	–	CN1C(=O)CN(Cc2ccc(C(=O)NO)cc2)C(=O)C1Cc1ccccc1 (racemic)	–
162	8310	10.1	823	16	23400	12100	O=C(NO)c1ccc(CN2CC(=O)N(Cc3ccccc3Cl)[C@H](Cc3ccccc3)C2=O)cc1	IC50 at 72 hrs [4]: > 100000 nM; half-life at 0.5 µM [5]: 10.1 h
150	8550	10.5	838	14	23100	13400	O=C(NO)c1ccc(CN2CC(=O)N(Cc3cccc(Cl)c3)[C@H](Cc3ccccc3)C2=O)cc1	IC50 at 72 hrs [4]: > 100000 nM
30.9	8270	8.62	959	4	86300	54400	O=C1CN(Cc2ccc(C(=O)NO)cc2)C(=O)[C@@H](Cc2ccccc2)N1	IC50 at 72 hrs [4]: > 100000 nM
–	–	4190	–	–	–	–	O=C1CN(Cc2cccc(C(=O)NO)c2)C(=O)[C@H](Cc2ccccc2)N1	inhibition [6]: inactive; inhibition (Histone deacetylase 1): inactive
1990	1780	–	–	–	–	–	O=C(NO)c1ccc(CC(=O)N(CCO)c2ccccc2)cc1	–
–	–	–	–	–	–	–	CC(=O)[C@H](Cc1cnc[nH]1)NC(=O)[C@H](CCCN=C(N)N)NC(=O)[C@H](CCCCCC(=O)NO)NC(=O)CNC(=O)CN (H-GG[Asu](NHOH)R-X1)	IC50 [7]: 336 nM
–	–	–	–	–	> 100000	9260	O=C(CCCCCCNC(=O)c1cnc(N(c2ccccc2)c2ccccc2)nc1)NO [RICOLINOSTAT]	half-life at 0.5 µM [5]: 7.5 h
–	–	–	–	–	–	–	COc1cccc2c1C(=O)c1c(O)c3c(c(O)c1C2=O)C[C@@](O)(C(=O)CO)C[C@@H]3O[C@H]1C[C@H](N)[C@H](O)[C@H](C)O1 [DOXORUBICIN HYDROCHLORIDE]	IC50 (A549 [8]): 255 nM; IC50 (A549 [9]): 152 nM
15.6	7200	17.5	411	0.9	–	–	O=C1CN(Cc2ccc(C(=O)NO)cc2)C(=O)[C@H](Cc2ccccc2)N1	–
